Common to all, as to assay type: functional, cell-based
One experiment has as its system Bel-7402. The experiment is described as follows: Antitumor activity against human Bel-7402 cells assessed as inhibition of cell proliferation incubated for 72 hrs by MTT assay. Particulars: Bel-7402, 72 h. The procedure, abridged: (§1)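 Cells were exposed to a range of compound concentrations for 72 h at 37 °C. Proliferation was read by MTT assay, and IC50 values are reported.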
(Tetrazolium assays rely on reduction of a dye to a coloured formazan, in cell work by metabolically active cells.)

In a further experiment the test system is HCT-116. The experiment is described as follows: Antitumor activity against human HCT-116 cells assessed as inhibition of cell proliferation incubated for 72 hrs by MTT assay. Particulars: HCT-116, 72 h. The procedure, abridged:
as §1

A further experiment deals with MGC-803. The experiment can be described thus: Antitumor activity against human MGC-803 cells assessed as inhibition of cell proliferation incubated for 72 hrs by MTT assay. Particulars: MGC-803, 72 h.
The subject of another experiment is Hep 3B2. The experiment can be described thus: Antitumor activity against human Hep3B cells assessed as inhibition of cell proliferation incubated for 72 hrs by MTT assay. The gist of the method:
as §1

A value given as a limit tells only on which side of the number the result lay.

With `CN(C)CCn1cc(-c2ccn3c(-c4ccc(C(N)=O)c(OCc5cccc(F)c5)c4)cnc3c2)cn1`, the IC50 was 6.37 µM in the experiment on Bel-7402, 0.7 µM with HCT-116, 0.65 µM with MGC-803 and 1.07 µM in the experiment with Hep 3B2.
For the compound `COC(=O)c1sc(-c2cnc3cc(-c4cnn(CCN5CCCC5)c4)ccn23)cc1OC(C)c1ccccc1C(F)(F)F` (stereo not given), in the experiment on MGC-803, the concentration for half-maximal inhibition (IC50) was 2.05 µM.
Same read-out and setting: then `COC(=O)c1sc(-c2cnc3cc(-c4cnn(C)c4)ccn23)cc1OC(C)c1cccc(F)c1` (stereo not given), with more than 30 µM; and `COC(=O)c1sc(-c2cnc3cc(-c4cnn(CCN5CCCCC5)c4)ccn23)cc1OC(C)c1ccccc1C(F)(F)F` (stereo not given), with 7.36 µM; and `COC(=O)c1sc(-c2cnc3cc(-c4cnn(C)c4)ccn23)cc1OC(C)c1ccccc1` (stereo not given), with 9.18 µM.
On the same count and under the same terms, then `CC(Oc1cc(-c2cnc3cc(-c4cnn(C)c4)ccn23)sc1C(N)=O)c1ccccc1` (stereo not given), with 2.98 µM.
For the compound `CC(Oc1cc(-c2cnc3cc(-c4cnn(CCN5CCOCC5)c4)ccn23)sc1C(N)=O)c1ccccc1C(F)(F)F` (stereo not given), the IC50 in the experiment with Bel-7402 is 4.33 µM; with HCT-116, 0.36 µM; with MGC-803, 0.044 µM; with Hep 3B2, 1.25 µM.
As to `COC(=O)c1sc(-c2cnc3cc(-c4cnn(CCN5CCOCC5)c4)ccn23)cc1OC(C)c1ccccc1C(F)(F)F` (stereo not given), the IC50 in the experiment with MGC-803 came out at 5.9 µM.
As to `COC(=O)c1sc(-c2cnc3cc(-c4cnn(C)c4)ccn23)cc1OC(C)c1ccccc1C(F)(F)F` (stereo not given), the IC50 in the experiment with MGC-803 was found to be 3.92 µM.
On the same count and under the same terms, then `COC(=O)c1sc(-c2cnc3cc(-c4cnn(CCN(C)C)c4)ccn23)cc1OC(C)c1cccc(F)c1` (stereo not given), with 1.57 µM; and `CC(Oc1cc(-c2cnc3cc(-c4cnn(CCN(C)C)c4)ccn23)sc1C(N)=O)c1ccccc1` (stereo not given), with 1.95 µM.
On to `CC(Oc1cc(-c2cnc3cc(-c4cnn(CCCN5CCN(C)CC5)c4)ccn23)sc1C(N)=O)c1ccccc1C(F)(F)F` (stereo not given), for which the IC50 stood at 5.99 µM with Bel-7402, 0.46 µM in the experiment on HCT-116, 0.054 µM in the experiment with MGC-803 and 1.18 µM with Hep 3B2.
Turning to `CC(Oc1cc(-c2cnc3cc(-c4cnn(C5CCN(C(=O)OC(C)(C)C)CC5)c4)ccn23)sc1C(N)=O)c1ccccc1C(F)(F)F` (stereo not given), the half-maximal inhibitory concentration (IC50) in the experiment with MGC-803 was found to be 1.81 µM.
For `COC(=O)c1sc(-c2cnc3cc(-c4cnn(C)c4)ccn23)cc1OC(C)c1cccc(C(F)(F)F)c1` (stereo not given), the half-maximal inhibitory concentration (IC50) in the experiment with MGC-803 was 17.3 µM.
The same measure, in the same setting: then `COC(=O)c1sc(-c2cnc3cc(-c4cnn(C5CCN(C(=O)OC(C)(C)C)C5)c4)ccn23)cc1OC(C)c1ccccc1C(F)(F)F` (stereo not given), with 20.3 µM.
In the case of `COC(=O)c1sc(-c2cnc3cc(-c4cnn(C5CCN(C(=O)OC(C)(C)C)CC5)c4)ccn23)cc1OC(C)c1ccccc1C(F)(F)F` (stereo not given), the concentration for half-maximal inhibition (IC50) with MGC-803 was 20.4 µM.
In the case of `COC(=O)c1sc(-c2cnc3cc(-c4cnn(CCN(C)C)c4)ccn23)cc1OC(C)c1cccc(C(F)(F)F)c1` (stereo not given), in the experiment on MGC-803, the IC50 amounted to 4.71 µM.
Regarding `CC(Oc1cc(-c2cnc3cc(-c4cnn(CCN5CCCC5)c4)ccn23)sc1C(N)=O)c1ccccc1C(F)(F)F` (stereo not given), the IC50 with MGC-803 amounted to 8.4 µM.
On to `COC(=O)c1sc(-c2cnc3cc(-c4cnn(CCN(C)C)c4)ccn23)cc1OC(C)c1ccccc1F` (stereo not given), for which the half-maximal inhibitory concentration (IC50) in the experiment with MGC-803 came out at 2.47 µM.
As for `CC(Oc1cc(-c2cnc3cc(-c4cnn(CCN(C)C)c4)ccn23)sc1C(N)=O)c1cccc(F)c1` (stereo not given), the IC50 in the experiment on MGC-803 was found to be 6.02 µM.
As to `CC(Oc1cc(-c2cnc3cc(-c4cnn(CCN(C)C)c4)ccn23)sc1C(N)=O)c1ccccc1F` (stereo not given), the half-maximal inhibitory concentration (IC50) in the experiment with MGC-803 came out at 2.91 µM.
Turning to `CC(Oc1cc(-c2cnc3cc(-c4cnn(CCN5CCCCC5)c4)ccn23)sc1C(N)=O)c1ccccc1C(F)(F)F` (stereo not given), in the experiment with MGC-803, the half-maximal inhibitory concentration (IC50) was found to be 8.68 µM.
Take `COC(=O)c1sc(-c2cnc3cc(-c4cnn(CCCN5CCN(C)CC5)c4)ccn23)cc1OC(C)c1ccccc1C(F)(F)F` (stereo not given): in the experiment with MGC-803, the IC50 amounted to 3.76 µM.
Regarding `COC(=O)c1sc(-c2cnc3cc(-c4cnn(CCN(C)C)c4)ccn23)cc1OC(C)c1ccccc1C(F)(F)F` (stereo not given), in the experiment with MGC-803, the half-inhibitory concentration (IC50) came to 0.32 µM.
On to `COC(=O)c1sc(-c2cnc3cc(-c4cnn(C)c4)ccn23)cc1OC(C)c1ccccc1F` (stereo not given), for which the IC50 in the experiment on MGC-803 is 11.1 µM.
Consider `CC(Oc1cc(-c2cnc3cc(-c4cnn(C)c4)ccn23)sc1C(N)=O)c1cccc(C(F)(F)F)c1` (stereo not given), for which, in the experiment with MGC-803, the IC50 worked out at 3.48 µM.
On the same count and under the same terms, under `CC(Oc1cc(-c2cnc3cc(-c4cnn(C)c4)ccn23)sc1C(N)=O)c1cccc(F)c1` (stereo not given) stands 16.4 µM; under `COC(=O)c1sc(-c2cnc3cc(-c4cnn(CC5CN(C(=O)OC(C)(C)C)C5)c4)ccn23)cc1OC(C)c1ccccc1C(F)(F)F` (stereo not given), 19.3 µM.
Still for that read-out and setting: then `CC(Oc1cc(-c2cnc3cc(-c4cnn(C)c4)ccn23)sc1C(N)=O)c1ccccc1F` (stereo not given), with 3.52 µM; and `CC(Oc1cc(-c2cnc3cc(-c4cnn(CCN(C)C)c4)ccn23)sc1C(N)=O)c1cccc(C(F)(F)F)c1` (stereo not given), with 6.81 µM.
Turning to `CC(Oc1cc(-c2cnc3cc(-c4cnn(CC5CN(C(=O)OC(C)(C)C)C5)c4)ccn23)sc1C(N)=O)c1ccccc1C(F)(F)F` (stereo not given), the concentration for half-maximal inhibition (IC50) worked out at 10.4 µM in the experiment on Bel-7402, 0.48 µM in the experiment on HCT-116, 0.038 µM in the experiment on MGC-803 and 1.25 µM in the experiment with Hep 3B2.
Regarding `COC(=O)c1sc(-c2cnc3cc(-c4cnn(CCN(C)C)c4)ccn23)cc1OC(C)c1ccccc1` (stereo not given), the 50% inhibitory concentration (IC50) in the experiment on MGC-803 came to 1.29 µM.
Regarding `CC(Oc1cc(-c2cnc3cc(-c4cnn(C5CCN(C(=O)OC(C)(C)C)C5)c4)ccn23)sc1C(N)=O)c1ccccc1C(F)(F)F` (stereo not given), in the experiment with MGC-803, the IC50 is 0.55 µM.

For orientation: IC50 means the concentration that inhibits the measured activity by half.

Values taken from ChEMBL document CHEMBL5244264, “Design, synthesis, and structure activity relationship (SAR) studies of novel imidazo[1,2-a] pyridine derivatives as Nek2 inhibitors” (Bioorg Med Chem, 2020).
